ChEMBL document CHEMBL1137710, “Synthesis and in vitro antitumor activity of new quinoxaline derivatives” (2009)

Legend:
Assay type in all cases: functional
PC-3 = assay: Growth inhibition of human PC3 cells after 48 hrs by sulforhodamine B assay; conditions: PC-3, 48 h
Procedure, shortened: (§1)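 NCI 60-human-tumor-cell-line panel, with compounds tested over a 5-log dose range. Values are taken from dose-response curves as log10 molar concentrations: GI50 is 50% net growth inhibition, TGI is total growth inhibition, and LC50 is 50% net cell death.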

OVCAR-5 = assay: Growth inhibition of human OVCAR5 cells after 48 hrs by sulforhodamine B assay; conditions: OVCAR-5, 48 h; procedure, shortened: as §1
MDA-MB-435 = assay: Growth inhibition of human MDA-MB-435 cells after 48 hrs by sulforhodamine B assay; conditions: MDA-MB-435, 48 h; procedure, shortened: as §1
TK-10 = assay: Growth inhibition of human TK10 cells after 48 hrs by sulforhodamine B assay; conditions: TK-10, 48 h
Procedure, shortened: (§2)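 Run in the NCI 60-human-tumour-cell-line panel, tested over a 5-log dose range. Dose–response curves gave three values per cell line, each as a log10 molar concentration: GI50 (50% inhibition of net cell growth), TGI (total inhibition of net growth) and LC50 (50% net cell death). The mean graph midpoint is the arithmetic mean over all lines, with insensitive lines entered at the highest concentration tested.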

OVCAR-4 = assay: Growth inhibition of human OVCAR4 cells after 48 hrs by sulforhodamine B assay; conditions: OVCAR-4, 48 h; procedure, shortened: as §1
MCF7 = assay: Anticancer activity against human MCF7 cells assessed as cell growth at 100 uM after 48 hrs by sulforhodamine B assay; conditions: MCF7, 48 h, read-out: Activity
LOX IMVI = assay: Growth inhibition of human LOXIMVI cells after 48 hrs by sulforhodamine B assay; procedure, shortened: as §1
MDA-MB-231 = assay: Growth inhibition of human MDA-MB-231 cells after 48 hrs by sulforhodamine B assay; conditions: MDA-MB-231, 48 h; procedure, shortened: as §1
A549 = assay: Growth inhibition of human A549 cells after 48 hrs by sulforhodamine B assay; conditions: A549, 48 h; procedure, shortened: as §1
SW-620 = assay: Growth inhibition of human SW620 cells after 48 hrs by sulforhodamine B assay; conditions: SW-620, 48 h; procedure, shortened: as §2
RXF 393 = assay: Growth inhibition of human RXF393 cells after 48 hrs by sulforhodamine B assay; conditions: RXF 393, 48 h; procedure, shortened: as §1
DU-145 = assay: Growth inhibition of human DU145 cells after 48 hrs by sulforhodamine B assay; conditions: DU-145, 48 h; procedure, shortened: as §1
U-251 = assay: Growth inhibition of human U251 cells after 48 hrs by sulforhodamine B assay; conditions: U-251, 48 h; procedure, shortened: as §2
COLO 205 = assay: Growth inhibition of human COLO205 cells after 48 hrs by sulforhodamine B assay; conditions: COLO 205, 48 h; procedure, shortened: as §1
OVCAR-8 = assay: Growth inhibition of human OVCAR8 cells after 48 hrs by sulforhodamine B assay; conditions: OVCAR-8, 48 h; procedure, shortened: as §1
SK-MEL-5 = assay: Growth inhibition of human SK-MEL-5 cells after 48 hrs by sulforhodamine B assay; conditions: SK-MEL-5, 48 h; procedure, shortened: as §1
IGROV-1 = assay: Growth inhibition of human IGROV1 cells after 48 hrs by sulforhodamine B assay; conditions: IGROV-1, 48 h; procedure, shortened: as §1
786-0 = assay: Growth inhibition of human 786-0 cells after 48 hrs by sulforhodamine B assay; conditions: 786-0, 48 h; procedure, shortened: as §1
M14 = assay: Growth inhibition of human M14 cells after 48 hrs by sulforhodamine B assay; conditions: M14, 48 h; procedure, shortened: as §1
HCT-116 = assay: Growth inhibition of human HCT116 cells after 48 hrs by sulforhodamine B assay; conditions: HCT-116, 48 h; procedure, shortened: as §1
SF-268 = assay: Growth inhibition of human SF268 cells after 48 hrs by sulforhodamine B assay; conditions: SF-268, 48 h; procedure, shortened: as §1
CAKI-1 = assay: Growth inhibition of human Caki1 cells after 48 hrs by sulforhodamine B assay; conditions: CAKI-1, 48 h; procedure, shortened: as §1
SF-295 = assay: Growth inhibition of human SF295 cells after 48 hrs by sulforhodamine B assay; conditions: SF-295, 48 h; procedure, shortened: as §1
[1] = Growth inhibition of human Hs 578T cells after 48 hrs by sulforhodamine B assay; procedure, shortened: as §1
NCI-H460 = assay: Anticancer activity against human NCI-H460 cells assessed as cell growth at 100 uM after 48 hrs by sulforhodamine B assay; conditions: NCI-H460, 48 h, read-out: Activity
NCI-H522 = assay: Growth inhibition of human NCI-H522 cells after 48 hrs by sulforhodamine B assay; conditions: NCI-H522, 48 h; procedure, shortened: as §1
SK-MEL-28 = assay: Growth inhibition of human SK-MEL-28 cells after 48 hrs by sulforhodamine B assay; conditions: SK-MEL-28, 48 h; procedure, shortened: as §1
NCI-H322M = assay: Growth inhibition of human NCI-H322M cells after 48 hrs by sulforhodamine B assay; procedure, shortened: as §1
NCI/ADR-RES = assay: Growth inhibition of human NCI/ADR-RES cells after 48 hrs by sulforhodamine B assay; procedure, shortened: as §1
K562 = assay: Growth inhibition of human K562 cells after 48 hrs by sulforhodamine B assay; conditions: K562, 48 h; procedure, shortened: as §1
[2] = read-out: pLC50 (the source's name) (converted)

Nc1cc(N)c2nc(-c3ccccc3)c(Sc3ccc(F)cc3)nc2c1
GI50 (PC-3): > 100 µM
CC50 (PC-3; [2]): > 100 µM
TGI (PC-3; read-out: pTGI (converted)): > 100 µM
GI50 (OVCAR-5): 19.1 µM
CC50 (OVCAR-5; [2]): > 100 µM
TGI (OVCAR-5; read-out: pTGI (converted)): 45.7 µM
GI50 (MDA-MB-435): 16.2 µM
CC50 (MDA-MB-435; [2]): 66.1 µM
TGI (MDA-MB-435; read-out: pTGI (converted)): 33.1 µM
GI50 (TK-10): > 100 µM
CC50 (TK-10; [2]): > 100 µM
TGI (TK-10; read-out: pTGI (converted)): > 100 µM
GI50 (OVCAR-4): 22.9 µM
CC50 (OVCAR-4; [2]): > 100 µM
TGI (OVCAR-4; read-out: pTGI (converted)): 56.2 µM
growth at 100 µM (MCF7): 7%
GI50 (LOX IMVI): 22.9 µM
LC50 (LOX IMVI): 74.1 µM
TGI (LOX IMVI; read-out: pTGI (converted)): 40.7 µM
GI50 (MDA-MB-231): 17.4 µM
CC50 (MDA-MB-231; [2]): 83.2 µM
TGI (MDA-MB-231; read-out: pTGI (converted)): 38 µM
GI50 (A549): 13.5 µM
LC50 (A549): 70.8 µM
TGI (A549; read-out: pTGI (converted)): 30.9 µM
GI50 (SW-620): 22.9 µM
CC50 (SW-620; [2]): > 100 µM
TGI (SW-620; read-out: pTGI (converted)): 50.1 µM
GI50 (RXF 393): > 100 µM
CC50 (RXF 393; [2]): > 100 µM
TGI (RXF 393; read-out: pTGI (converted)): > 100 µM
GI50 (DU-145): > 100 µM
CC50 (DU-145; [2]): > 100 µM
TGI (DU-145; read-out: pTGI (converted)): > 100 µM
GI50 (U-251): 16.2 µM
LC50 (50% net cell kill) (U-251): 61.7 µM
TGI (U-251; read-out: pTGI (converted)): 31.6 µM
GI50 (COLO 205): 21.9 µM
LC50 (50% net cell kill) (COLO 205): > 100 µM
TGI (COLO 205; read-out: pTGI (converted)): 47.9 µM
GI50 (OVCAR-8): 16.6 µM
CC50 (OVCAR-8; [2]): 72.4 µM
TGI (OVCAR-8; read-out: pTGI (converted)): 34.7 µM
GI50 (SK-MEL-5): 15.5 µM
CC50 (SK-MEL-5; [2]): 70.8 µM
TGI (SK-MEL-5; read-out: pTGI (converted)): 33.1 µM
GI50 (IGROV-1): 25.1 µM
CC50 (IGROV-1; [2]): > 100 µM
TGI (IGROV-1; read-out: pTGI (converted)): > 100 µM
GI50 (786-0): > 100 µM
CC50 (786-0; [2]): > 100 µM
TGI (786-0; read-out: pTGI (converted)): > 100 µM
GI50 (M14): 15.8 µM
CC50 (M14; [2]): 58.9 µM
TGI (M14; read-out: pTGI (converted)): 30.9 µM
GI50 (HCT-116): 14.8 µM
LC50 (concentration causing 50% net cell death) (HCT-116): 55 µM
TGI (HCT-116; read-out: pTGI (converted)): 28.2 µM
GI50 (SF-268): 17.8 µM
LC50 (SF-268): 85.1 µM
TGI (SF-268; read-out: pTGI (converted)): 38.9 µM
GI50 (CAKI-1): > 100 µM
CC50 (CAKI-1; [2]): > 100 µM
TGI (CAKI-1; read-out: pTGI (converted)): > 100 µM
GI50 (SF-295): 13.8 µM
LC50 (50% net cell kill) (SF-295): 64.6 µM
TGI (SF-295; read-out: pTGI (converted)): 30.2 µM
GI50 [1]: 26.9 µM
CC50 [1, 2]: > 100 µM
TGI ([1]; read-out: pTGI (converted)): 61.7 µM
growth at 100 µM (NCI-H460): 0%
GI50 (NCI-H522): > 100 µM
LC50 (NCI-H522): > 100 µM
TGI (NCI-H522; read-out: pTGI (converted)): > 100 µM
GI50 (SK-MEL-28): 23.4 µM
CC50 (SK-MEL-28; [2]): > 100 µM
TGI (SK-MEL-28; read-out: pTGI (converted)): 53.7 µM
GI50 (NCI-H322M): 20.4 µM
LC50 (NCI-H322M): 70.8 µM
TGI (NCI-H322M; read-out: pTGI (converted)): 38 µM
GI50 (NCI/ADR-RES): 16.6 µM
CC50 (NCI/ADR-RES; [2]): 72.4 µM
TGI (NCI/ADR-RES; read-out: pTGI (converted)): 34.7 µM
GI50 (K562): 39.8 µM
LC50 (K562): > 100 µM
TGI (K562; read-out: pTGI (converted)): 38.9 µM
